# pIC50: −log10 of the molar value.
# Experiments:
# [1] = Toxicity in SCID mouse infected with Plasmodium falciparum 3D70087/N9 at 50 to 100 mg/kg, po for 4 consecutive days measured after 7 days of post infection; type: organism-based; details: in vivo, 96 h, dose 50-100 mg/kg, time 4 day
# [2] = system: Plasmodium falciparum; experiment: Antiplasmodial activity against liver stage Plasmodium falciparum NF54 sporozoites infected in human hepatocytes assessed as parasite killing measured after 96 hrs by schizont assay; type: functional, organism-based; details: NF54, 96 h
# [3] = system: Hepatocyte; experiment: Cytotoxicity against human hepatocyte measured after 96 hrs; type: cell-based; details: hepatocytes
# [4] = system: Plasmodium falciparum; experiment: Antimalarial activity against Plasmodium falciparum Dd2 ELQ-300 mutant harbouring Pf-cytB assessed as inhibition of parasite growth incubated for […] by [3H]hypoxanthine incorporation assay based liquid scintillation counting method; type: functional, organism-based
# Summary of the method: (§1)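 Genetically engineered P. falciparum lines carried mutations introduced into the Dd2 wild-type strain, which was tested alongside them. Growth inhibition was read by [3H]hypoxanthine incorporation over 72 h. IC50 is the mean of two independent biological replicates. Chloroquine and artesunate served as controls.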
# [5] = system: Plasmodium falciparum; experiment: Antimalarial activity against Plasmodium falciparum TM90C2b harbouring Pf-crt, Pf-mdrl,Pfd-hfr, Pf-cytbQ0 mutated loci assessed as inhibition of parasite growth incubated for […] by [3H]hypoxanthine incorporation assay based liquid scintillation counting method; type: functional, organism-based
# Summary of the method: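 Drug-resistant laboratory P. falciparum strains were compared against the sensitive strain NF54. Growth inhibition was read by a modified [3H]hypoxanthine incorporation assay over 72 h. IC50 is the mean of two independent biological replicates. Chloroquine and artesunate served as controls.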
# [6] = system: Plasmodium falciparum; experiment: Antimalarial activity against Plasmodium falciparum Dd2 DSM265 mutant harbouring […] assessed as inhibition of parasite growth incubated for […] by [3H]hypoxanthine incorporation assay based liquid scintillation counting method; type: functional, organism-based; summary of the method: as §1
# [7] = system: Plasmodium falciparum; experiment: Antimalarial activity against Plasmodium falciparum Dd2 DDD498 mutant harbouring Pf-cytB assessed as inhibition of parasite growth incubated for […] by [3H]hypoxanthine incorporation assay based liquid scintillation counting method; type: functional, organism-based; summary of the method: as §1
# [8] = Intrinsic clearance in human hepatocytes measured per 10^6 cells at 0.25 uM by LC-MS analysis; type: ADME, cell-based, Hepatocyte; details: read-out: CLH
# Summary of the method: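 Compound at 0.25 μM incubated with cryopreserved human or rat hepatocytes (1×10^6 cells/mL) in Krebs–Henseleit buffer at 37 °C. Quenched with acetonitrile containing diazepam. LC-MS quantitation. CLint from the first-order degradation rate constant.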
# [9] = Apparent permeability of the compound from apical to basolateral side in human Caco-2 cells at 20 uM measured after 120 mins by LC-MS analysis; type: ADME, cell-based
# Summary of the method: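 Caco-2 monolayers, apical-to-basolateral direction, in pH 7.4 HBSS with 20 mM HEPES on both sides. Donor at nominal 20 μM, 0.1% DMSO final. Flux followed over 120 min. Quantified by LC-MS with mass balance to derive Papp.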
# [10] = Stability in Sprague-Dawley rat plasma assessed as compound remaining at 1000 ng/ml after 2 hrs by LC-MS analysis; type: ADME, cell-free; details: read-out: Stability
# Summary of the method: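 Pooled plasma (human, 3 donors; or male Sprague Dawley rat) spiked to nominal 1000 ng/mL, with at most 0.2% DMSO and 0.4% acetonitrile final. Held at 37 °C with timed aliquots. LC-MS against matrix standards with diazepam internal standard. Percent remaining is relative to the 5 min sample.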
# [11] = target: T1, CYP1A2 (Homo sapiens, UniProt P05177); experiment: Inhibition of CYP1A2 (unknown origin) at 10 uM by UPLC-MS analysis relative to control; type: ADME
# T1 sequence (P05177 whole entry): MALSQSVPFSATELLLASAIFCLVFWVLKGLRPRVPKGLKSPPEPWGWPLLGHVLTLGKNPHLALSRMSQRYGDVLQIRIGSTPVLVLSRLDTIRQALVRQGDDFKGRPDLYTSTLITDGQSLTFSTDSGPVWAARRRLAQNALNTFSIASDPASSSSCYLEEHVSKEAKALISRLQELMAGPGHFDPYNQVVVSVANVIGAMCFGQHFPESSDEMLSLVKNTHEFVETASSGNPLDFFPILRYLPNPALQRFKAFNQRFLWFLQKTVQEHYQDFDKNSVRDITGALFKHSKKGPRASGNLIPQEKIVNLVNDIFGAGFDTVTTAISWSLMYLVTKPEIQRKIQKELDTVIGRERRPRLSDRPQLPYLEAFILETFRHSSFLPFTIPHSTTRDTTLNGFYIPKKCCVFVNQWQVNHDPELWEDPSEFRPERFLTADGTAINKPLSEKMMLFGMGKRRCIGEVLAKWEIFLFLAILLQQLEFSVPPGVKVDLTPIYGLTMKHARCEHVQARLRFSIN
# Summary of the method: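 Human liver microsomes, using a substrate-specific metabolite approach. Test compound at 1 and 10 μM. Reference inhibitors: furafylline (1A2), sulfaphenazole (2C9), quinidine (2D6), ketoconazole (3A4). Specific metabolites quantified by UPLC-MS. Percent inhibition relative to incubation without inhibitor.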
# [12] = target: Voltage-gated inwardly rectifying potassium channel KCNH2 (Homo sapiens, UniProt Q12809); experiment: Inhibition of human ERG by QPatch automated patch clamp system
# Summary of the method: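 hERG current recorded on a QPatch automated patch clamp at four concentrations in 0.5-log steps.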
# [13] = system: Plasmodium falciparum; experiment: Antiplasmodial activity against asexual blood stage Plasmodium falciparum 3D7 (MR4) infected in erythrocytes assessed as parasite clearance time for 99.9% organism; type: functional
# Summary of the method: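 Samples taken every 24 h and washed free of drug. Viable parasites counted by limiting dilution: 3-fold serial dilutions, four independent series, growth scored at 21 days and confirmed at 28 days.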
# Voltage-gated inwardly rectifying potassium channel KCNH2, sequence (Q12809 whole entry): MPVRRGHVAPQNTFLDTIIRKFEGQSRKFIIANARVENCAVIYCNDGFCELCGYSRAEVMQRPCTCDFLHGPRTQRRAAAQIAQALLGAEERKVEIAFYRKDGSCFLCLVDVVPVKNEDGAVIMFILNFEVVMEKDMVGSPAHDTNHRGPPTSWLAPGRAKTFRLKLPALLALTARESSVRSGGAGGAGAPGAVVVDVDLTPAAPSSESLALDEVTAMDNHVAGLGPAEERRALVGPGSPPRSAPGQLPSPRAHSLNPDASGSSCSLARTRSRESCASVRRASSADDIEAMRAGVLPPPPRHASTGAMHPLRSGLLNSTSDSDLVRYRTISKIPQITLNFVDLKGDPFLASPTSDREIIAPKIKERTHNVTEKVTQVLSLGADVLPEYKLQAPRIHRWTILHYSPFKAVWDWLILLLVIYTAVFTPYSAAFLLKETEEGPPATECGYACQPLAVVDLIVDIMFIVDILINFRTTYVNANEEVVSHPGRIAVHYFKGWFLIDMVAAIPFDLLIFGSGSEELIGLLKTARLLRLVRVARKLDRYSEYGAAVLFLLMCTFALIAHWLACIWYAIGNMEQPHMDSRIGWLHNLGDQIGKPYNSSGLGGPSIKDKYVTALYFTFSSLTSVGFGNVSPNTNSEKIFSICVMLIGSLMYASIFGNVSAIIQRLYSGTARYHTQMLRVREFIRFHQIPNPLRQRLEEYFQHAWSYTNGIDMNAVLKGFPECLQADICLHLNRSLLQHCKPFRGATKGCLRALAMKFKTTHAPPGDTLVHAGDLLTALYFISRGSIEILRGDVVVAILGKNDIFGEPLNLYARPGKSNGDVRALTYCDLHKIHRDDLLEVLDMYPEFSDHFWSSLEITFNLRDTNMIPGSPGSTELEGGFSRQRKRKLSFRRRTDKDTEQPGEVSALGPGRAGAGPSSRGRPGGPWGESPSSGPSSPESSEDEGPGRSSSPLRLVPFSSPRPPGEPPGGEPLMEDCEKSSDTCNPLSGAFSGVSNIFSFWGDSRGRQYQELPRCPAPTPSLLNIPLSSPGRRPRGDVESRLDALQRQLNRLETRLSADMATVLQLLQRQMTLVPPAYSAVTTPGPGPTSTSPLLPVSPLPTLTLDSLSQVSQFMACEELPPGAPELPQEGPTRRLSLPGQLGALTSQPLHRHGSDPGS
smiles,measurement,setting,value
CCc1cccc(CNC(=O)c2nc3cccc(COCc4ccc(C(=O)O)cc4)c3c(=O)[nH]2)c1,Activity,[1],Non-Toxic
same,pIC50,[2],7.12
same,Activity,[3],Non-Toxic
same,pIC50,[4],7.70
same,pIC50,[5],7.62
same,pIC50,[6],7.64
same,pIC50,[7],7.72
same,hepatocyte CLint at 0.25 µM,[8],15 µL/min/1e6 cells
same,"Papp A→B at 2 h, 20 µM",[9],35 ×10⁻⁶ cm/s
same,"remaining at 2 h, 1000 ng/ml",[10],93.4%
same,inhibition at 10 µM,[11],< 10%
same,pIC50,[12],< 4.52
same,Time,[13],32 h
